# How the values were obtained:
# [1] = target: Muscle, skeletal receptor tyrosine-protein kinase (Homo sapiens) (UniProt O15146); assay: Binding affinity to wild-type human partial length MUSK (M553 to V869 residues) expressed in bacterial expression system assessed as residual binding level at 1 uM by Kinomescan method relative to control
# [2] = target: Dual specificity protein kinase CLK1 (Homo sapiens) (UniProt P49759); assay: Binding affinity to wild-type human full length CLK1 (M1 to I484 residues) expressed in bacterial expression system assessed as residual binding level at 1 uM by Kinomescan method relative to control
# How it was run: (§1)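 KINOMEscan competition binding against 468 purified kinases/mutants, test compound at 1 µM; residual binding relative to control.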
# [3] = test system: Tyrosine-protein kinase ABL1 (Homo sapiens), P00519 [E255K]; assay: Binding affinity to human phosphorylated ABL1 E255K mutant (S229 to K512 residues) expressed in mammalian expression system assessed as residual binding level at 1 uM by Kinomescan method relative to control
# How it was run: (§2)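 Kinome-wide single-concentration binding screen (KINOMEscan) at 1 μM against a panel of 468 purified kinases and mutants. Read-out is relative binding of each kinase compared with control. Selectivity across the panel was summarised as an S(10) score.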
# [4] = target: Tyrosine-protein kinase Lck (Homo sapiens) (UniProt P06239); assay: Binding affinity to wild-type human partial length LCK (R207 to P509 residues) expressed in bacterial expression system assessed as residual binding level at 1 uM by Kinomescan method relative to control
# [5] = target: Platelet-derived growth factor receptor alpha (Homo sapiens, UniProt P16234); assay: Inhibition of PDGFRalpha in human EOL-1 cells assessed as decrease in ERK phosphorylation at T202/Y204 residues after 2 hrs in presence of PDGF-AA by Western blot analysis; type: cell-based
# [6] = target: Mitogen-activated protein kinase kinase kinase 5 (Homo sapiens) (UniProt Q99683); assay: Binding affinity to wild-type human partial length ASK1 (E648 to S964 residues) expressed in bacterial expression system assessed as residual binding level at 1 uM by Kinomescan method relative to control
# How it was run: (§3)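 Single-concentration KINOMEscan (DiscoverX) binding screen at 1 μM against a panel of 468 purified kinases and mutants. The read-out is binding relative to control.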
# [7] = target: Vascular endothelial growth factor receptor 2 (Homo sapiens) (UniProt P35968)
# [8] = target: Microtubule-associated serine/threonine-protein kinase 1 (Homo sapiens) (UniProt Q9Y2H9); assay: Binding affinity to wild-type human partial length MAST1 (S346 to V730 residues) expressed in mammalian expression system assessed as residual binding level at 1 uM by Kinomescan method relative to control
# [9] = target: Serine/threonine-protein kinase PRP4 homolog (Homo sapiens) (UniProt Q13523); assay: Binding affinity to wild-type human partial length PRP4 (D657 to I1007 residues) expressed in bacterial expression system assessed as residual binding level at 1 uM by Kinomescan method relative to control
# [10] = target: Serine/threonine-protein kinase Nek9 (Homo sapiens) (UniProt Q8TD19); assay: Binding affinity to wild-type human partial length NEK9 (P32 to R328 residues) expressed in bacterial expression system assessed as residual binding level at 1 uM by Kinomescan method relative to control
# How it was run: (§4)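 KINOMEscan competition binding against a panel of 468 purified kinases/mutants, compound tested at 1 μM; readout is relative binding activity versus control.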
# [11] = target: Cyclin-dependent kinase 15 (Homo sapiens) (UniProt Q96Q40); assay: Binding affinity to wild-type human full length PFTAIRE2 (M1 to W384 residues) expressed in bacterial expression system assessed as residual binding level at 1 uM by Kinomescan method relative to control; how it was run: as §1
# [12] = target: Receptor-interacting serine/threonine-protein kinase 2 (Homo sapiens) (UniProt O43353); assay: Binding affinity to wild-type human partial length RIPK2 (M1 to K310 residues) expressed in bacterial expression system assessed as residual binding level at 1 uM by Kinomescan method relative to control
# [13] = test system: Phosphatidylinositol 4,5-bisphosphate 3-kinase catalytic subunit alpha isoform (Homo sapiens), P42336 [E545A]; assay: Binding affinity to human partial length PIK3CA E545A mutant (R108 to N1068 residues) expressed in mammalian expression system assessed as residual binding level at 1 uM by Kinomescan method relative to control; how it was run: as §2
# [14] = target: Wee1-like protein kinase (Homo sapiens) (UniProt P30291); assay: Binding affinity to wild-type human partial length WEE1 (M291 to K575 residues) expressed in bacterial expression system assessed as residual binding level at 1 uM by Kinomescan method relative to control; how it was run: as §4
# [15] = target: Serine/threonine-protein kinase OSR1 (Homo sapiens) (UniProt O95747); assay: Binding affinity to wild-type human full length OSR1 (M1 to S527 residues) expressed in mammalian expression system assessed as residual binding level at 1 uM by Kinomescan method relative to control; how it was run: as §3
# [16] = target: Mitogen-activated protein kinase 9 (Homo sapiens) (UniProt P45984); assay: Binding affinity to wild-type human full length JNK2 (M1 to Q382 residues) expressed in mammalian expression system assessed as residual binding level at 1 uM by Kinomescan method relative to control; how it was run: as §1
# [17] = target: Proto-oncogene tyrosine-protein kinase Src (Homo sapiens) (UniProt P12931); assay: Binding affinity to wild-type human partial length SRC (L240 to L536 residues) expressed in bacterial expression system assessed as residual binding level at 1 uM by Kinomescan method relative to control
# [18] = target: Serine/threonine-protein kinase D2 (Homo sapiens) (UniProt Q9BZL6); assay: Binding affinity to wild-type human partial length PRKD2 (A519 to E838 residues) expressed in bacterial expression system assessed as residual binding level at 1 uM by Kinomescan method relative to control
# [19] = target: Protein-tyrosine kinase 6 (Homo sapiens) (UniProt Q13882); assay: Binding affinity to wild-type human partial length BRK (L166 to T451 residues) expressed in bacterial expression system assessed as residual binding level at 1 uM by Kinomescan method relative to control; how it was run: as §3
# EOL1 = assay: Antitumor activity against human EOL-1 cells xenografted in nu/nu mouse assessed as tumor growth inhibition at 25 to 100 mg/kg/day, ip; type: functional, organism-based
# How it was run: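 Female nu/nu mice, six weeks old; 5 million EOL-1 cells in PBS mixed 1:1 with Matrigel, injected subcutaneously in the right flank. Dosing began once tumors reached 200–400 mm3, with randomization into groups of 6. Daily IP dosing at 25.0, 50.0 or 100 mg/kg/d in 0.5% methocellulose/0.4% Tween80 in water, or vehicle alone, for 14 days. Tumor volume = (W2×L)/2, measured daily. Final tumor weights were also recorded.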
# [20] = target: Serine/threonine-protein kinase B-raf (Homo sapiens) (UniProt P15056); assay: Binding affinity to wild-type human partial length BRAF (S429 to E741 residues) expressed in mammalian expression system assessed as residual binding level at 1 uM by Kinomescan method relative to control; how it was run: as §3
# Chain of Serine/threonine-protein kinase B-raf (Homo sapiens) (P15056 whole entry, the tested form may be a part): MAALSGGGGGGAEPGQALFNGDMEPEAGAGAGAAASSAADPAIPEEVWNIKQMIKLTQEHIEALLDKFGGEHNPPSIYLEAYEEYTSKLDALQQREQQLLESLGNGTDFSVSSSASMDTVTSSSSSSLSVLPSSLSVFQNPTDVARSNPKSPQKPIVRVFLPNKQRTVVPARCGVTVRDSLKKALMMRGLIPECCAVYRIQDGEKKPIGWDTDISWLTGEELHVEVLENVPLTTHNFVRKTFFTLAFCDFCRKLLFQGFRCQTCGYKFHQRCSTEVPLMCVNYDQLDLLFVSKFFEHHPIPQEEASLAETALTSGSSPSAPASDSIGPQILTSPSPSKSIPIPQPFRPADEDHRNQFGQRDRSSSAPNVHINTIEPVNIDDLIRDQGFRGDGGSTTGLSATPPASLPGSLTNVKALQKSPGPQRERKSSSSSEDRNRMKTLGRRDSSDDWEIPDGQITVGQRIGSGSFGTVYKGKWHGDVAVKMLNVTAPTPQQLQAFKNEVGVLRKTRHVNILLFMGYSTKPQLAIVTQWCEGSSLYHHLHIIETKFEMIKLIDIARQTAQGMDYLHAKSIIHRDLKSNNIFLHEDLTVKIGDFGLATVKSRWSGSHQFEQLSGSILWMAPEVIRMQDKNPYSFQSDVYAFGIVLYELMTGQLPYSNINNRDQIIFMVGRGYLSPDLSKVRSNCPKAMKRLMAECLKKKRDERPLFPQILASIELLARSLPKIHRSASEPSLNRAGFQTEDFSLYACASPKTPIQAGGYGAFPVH
# Chain of Muscle, skeletal receptor tyrosine-protein kinase (Homo sapiens) (O15146 whole entry, the tested form may be a part): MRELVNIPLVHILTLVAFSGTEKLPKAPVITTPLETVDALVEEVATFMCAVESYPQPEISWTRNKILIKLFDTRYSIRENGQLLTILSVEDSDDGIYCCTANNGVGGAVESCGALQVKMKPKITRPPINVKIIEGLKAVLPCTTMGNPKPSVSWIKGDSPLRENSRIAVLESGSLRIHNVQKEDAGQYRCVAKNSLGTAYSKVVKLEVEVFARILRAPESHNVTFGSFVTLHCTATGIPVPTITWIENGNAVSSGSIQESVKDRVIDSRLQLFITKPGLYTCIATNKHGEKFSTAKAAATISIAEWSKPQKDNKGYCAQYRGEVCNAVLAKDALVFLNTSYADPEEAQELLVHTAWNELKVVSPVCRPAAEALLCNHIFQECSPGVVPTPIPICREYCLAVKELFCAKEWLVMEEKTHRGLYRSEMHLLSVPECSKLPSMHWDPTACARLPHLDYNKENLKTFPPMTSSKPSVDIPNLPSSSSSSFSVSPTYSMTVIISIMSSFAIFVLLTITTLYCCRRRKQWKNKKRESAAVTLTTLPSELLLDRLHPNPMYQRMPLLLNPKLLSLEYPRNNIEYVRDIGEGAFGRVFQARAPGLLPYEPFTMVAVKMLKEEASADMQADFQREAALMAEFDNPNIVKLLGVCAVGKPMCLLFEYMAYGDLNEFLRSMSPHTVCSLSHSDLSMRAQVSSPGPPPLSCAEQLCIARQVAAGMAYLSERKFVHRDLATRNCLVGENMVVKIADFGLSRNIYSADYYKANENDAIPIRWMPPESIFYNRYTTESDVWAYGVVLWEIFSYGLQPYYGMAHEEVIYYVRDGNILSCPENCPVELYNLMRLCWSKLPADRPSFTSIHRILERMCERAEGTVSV
# Chain of Cyclin-dependent kinase 15 (Homo sapiens) (Q96Q40 whole entry, the tested form may be a part): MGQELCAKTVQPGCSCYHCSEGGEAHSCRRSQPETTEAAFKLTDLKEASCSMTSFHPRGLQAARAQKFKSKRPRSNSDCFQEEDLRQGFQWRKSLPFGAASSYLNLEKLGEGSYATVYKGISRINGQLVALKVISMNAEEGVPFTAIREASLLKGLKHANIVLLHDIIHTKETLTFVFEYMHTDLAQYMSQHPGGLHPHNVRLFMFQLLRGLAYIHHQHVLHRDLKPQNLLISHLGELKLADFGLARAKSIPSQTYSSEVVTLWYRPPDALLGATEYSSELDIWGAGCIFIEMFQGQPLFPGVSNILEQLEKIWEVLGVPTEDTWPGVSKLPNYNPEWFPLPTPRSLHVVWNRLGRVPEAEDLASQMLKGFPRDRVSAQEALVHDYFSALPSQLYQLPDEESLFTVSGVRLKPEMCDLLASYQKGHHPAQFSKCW
# Chain of Platelet-derived growth factor receptor alpha (P16234 whole entry, the tested form may be a part): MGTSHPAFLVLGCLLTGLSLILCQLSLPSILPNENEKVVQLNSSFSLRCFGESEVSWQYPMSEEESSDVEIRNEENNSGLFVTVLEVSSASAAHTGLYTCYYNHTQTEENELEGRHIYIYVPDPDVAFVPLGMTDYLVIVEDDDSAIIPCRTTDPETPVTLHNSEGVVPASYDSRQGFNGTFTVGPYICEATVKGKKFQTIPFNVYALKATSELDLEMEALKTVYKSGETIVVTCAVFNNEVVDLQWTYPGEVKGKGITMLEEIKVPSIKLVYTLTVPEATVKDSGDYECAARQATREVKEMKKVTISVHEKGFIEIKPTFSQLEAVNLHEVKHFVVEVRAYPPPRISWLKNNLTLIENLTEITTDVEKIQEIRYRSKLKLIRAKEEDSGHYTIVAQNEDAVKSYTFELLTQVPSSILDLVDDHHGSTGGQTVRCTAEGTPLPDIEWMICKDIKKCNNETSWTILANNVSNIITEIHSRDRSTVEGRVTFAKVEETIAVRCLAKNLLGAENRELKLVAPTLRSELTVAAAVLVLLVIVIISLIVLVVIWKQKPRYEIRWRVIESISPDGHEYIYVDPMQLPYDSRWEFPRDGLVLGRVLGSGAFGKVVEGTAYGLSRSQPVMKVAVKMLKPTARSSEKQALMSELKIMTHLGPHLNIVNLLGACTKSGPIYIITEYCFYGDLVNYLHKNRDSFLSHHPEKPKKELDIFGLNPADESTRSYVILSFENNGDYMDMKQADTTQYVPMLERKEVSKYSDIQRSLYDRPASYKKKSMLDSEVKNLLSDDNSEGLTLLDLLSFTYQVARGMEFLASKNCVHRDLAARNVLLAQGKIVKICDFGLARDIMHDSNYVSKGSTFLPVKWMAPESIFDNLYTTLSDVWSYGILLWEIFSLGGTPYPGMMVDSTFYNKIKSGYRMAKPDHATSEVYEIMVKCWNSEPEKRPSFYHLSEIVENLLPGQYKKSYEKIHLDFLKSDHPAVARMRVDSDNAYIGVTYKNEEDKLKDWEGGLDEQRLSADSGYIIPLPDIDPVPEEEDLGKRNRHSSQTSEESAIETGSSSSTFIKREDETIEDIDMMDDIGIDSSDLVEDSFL
# Chain of Protein-tyrosine kinase 6 (Homo sapiens) (Q13882 whole entry, looked up, the tested form may be a part): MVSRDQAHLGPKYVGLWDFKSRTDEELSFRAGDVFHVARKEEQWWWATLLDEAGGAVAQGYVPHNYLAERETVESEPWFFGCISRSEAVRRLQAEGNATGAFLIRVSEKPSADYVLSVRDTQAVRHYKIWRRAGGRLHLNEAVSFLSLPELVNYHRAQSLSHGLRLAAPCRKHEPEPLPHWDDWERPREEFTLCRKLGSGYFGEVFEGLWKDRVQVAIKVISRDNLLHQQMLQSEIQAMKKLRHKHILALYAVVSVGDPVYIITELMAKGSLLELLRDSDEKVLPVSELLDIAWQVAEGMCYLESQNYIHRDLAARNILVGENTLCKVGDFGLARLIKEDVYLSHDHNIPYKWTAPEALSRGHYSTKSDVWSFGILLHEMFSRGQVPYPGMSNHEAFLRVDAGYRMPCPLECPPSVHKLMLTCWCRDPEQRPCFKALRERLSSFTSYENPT
# Chain of Vascular endothelial growth factor receptor 2 (Homo sapiens) (P35968 whole entry, the tested form may be a part): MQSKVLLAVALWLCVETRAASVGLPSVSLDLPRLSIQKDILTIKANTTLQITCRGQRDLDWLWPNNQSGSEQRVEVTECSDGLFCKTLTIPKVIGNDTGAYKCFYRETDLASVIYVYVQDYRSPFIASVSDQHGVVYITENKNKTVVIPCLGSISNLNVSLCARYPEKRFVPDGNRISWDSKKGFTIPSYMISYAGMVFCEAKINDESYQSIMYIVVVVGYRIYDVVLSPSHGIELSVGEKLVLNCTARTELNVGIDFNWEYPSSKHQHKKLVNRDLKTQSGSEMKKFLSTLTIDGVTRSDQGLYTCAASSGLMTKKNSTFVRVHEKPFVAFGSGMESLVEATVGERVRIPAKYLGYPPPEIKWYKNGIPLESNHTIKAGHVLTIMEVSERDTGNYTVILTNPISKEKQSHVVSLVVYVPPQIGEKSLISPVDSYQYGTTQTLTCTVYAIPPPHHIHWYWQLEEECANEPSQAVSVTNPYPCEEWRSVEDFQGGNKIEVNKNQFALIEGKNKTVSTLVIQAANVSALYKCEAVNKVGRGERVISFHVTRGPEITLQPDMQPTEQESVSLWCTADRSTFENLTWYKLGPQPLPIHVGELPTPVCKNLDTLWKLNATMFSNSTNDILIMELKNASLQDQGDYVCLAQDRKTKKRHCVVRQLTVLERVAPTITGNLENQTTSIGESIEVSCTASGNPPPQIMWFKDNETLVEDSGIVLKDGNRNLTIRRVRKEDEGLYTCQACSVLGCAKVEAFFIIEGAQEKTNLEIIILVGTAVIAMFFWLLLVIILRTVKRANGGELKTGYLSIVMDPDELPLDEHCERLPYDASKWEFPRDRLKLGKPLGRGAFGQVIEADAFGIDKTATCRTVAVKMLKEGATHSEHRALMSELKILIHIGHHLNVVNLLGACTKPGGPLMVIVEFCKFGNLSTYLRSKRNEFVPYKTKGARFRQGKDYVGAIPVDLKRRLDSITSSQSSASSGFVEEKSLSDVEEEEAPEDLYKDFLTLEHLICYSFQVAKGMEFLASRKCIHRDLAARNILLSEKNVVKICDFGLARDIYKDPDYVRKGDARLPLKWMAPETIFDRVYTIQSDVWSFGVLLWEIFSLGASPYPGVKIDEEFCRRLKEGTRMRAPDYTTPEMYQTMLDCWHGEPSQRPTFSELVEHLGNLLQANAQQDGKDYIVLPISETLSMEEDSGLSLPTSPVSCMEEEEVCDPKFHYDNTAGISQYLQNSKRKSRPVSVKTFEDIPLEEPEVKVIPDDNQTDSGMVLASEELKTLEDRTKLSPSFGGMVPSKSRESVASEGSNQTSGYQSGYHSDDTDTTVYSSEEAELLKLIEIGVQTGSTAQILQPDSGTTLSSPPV
smiles,measurement,setting,value
Cc1ccc(NC(=O)c2ccc(CN(CCN(C)C)C(=O)c3cccnc3)cc2)cc1Nc1nccc(-c2cccnc2)n1,Activity,[1],100%
same,Activity,[2],87%
same,Activity,[3],80%
same,Activity,[4],100%
same,inhibition,[5],Dose-dependent effect
same,Activity,[6],100%
same,GI50,[7],> 10 µM
same,Activity,[8],100%
same,Activity,[9],100%
same,Activity,[10],92%
same,Activity,[11],87%
same,Activity,[12],93%
same,Activity,[13],63%
same,Activity,[14],87%
same,Activity,[15],100%
same,Activity,[16],91%
same,Activity,[17],100%
same,Activity,[18],93%
same,Activity,[19],81%
same,TGI,EOL1,Dose-dependent effect
same,Activity,[20],88%
